Results: PMC12328631 (Nature Communications, 2025)
Peptide text beside a SMILES is read from it. * marks the point of attachment. Cbz = O=C(OCc1ccccc1)*

Legend:
[1] = biological target: Sec61 translocon (Homo sapiens, UniProt P61619); assay: RELITE assay, FLuc equipped with the SP of CD4; format: cell-based; settings: for effect on FLuc/RLuc ratio: Fig. 1h, 6 hours of treatment, non-selective Sec61 inhibitors; for response of the RELITE assay (FLuc/RLuc ratio): Fig. S8b; for response of the RELITE assay (FLuc/RLuc ratio) / effect on FLuc activity (FLuc/RLuc ratio): HEK293, 6 hours; for effect on FLuc activity (FLuc/RLuc ratio): Tunicamycin 10 μg/ml, Thapsigargin 3 μM
Sequence of Sec61 translocon (P60468 2-96): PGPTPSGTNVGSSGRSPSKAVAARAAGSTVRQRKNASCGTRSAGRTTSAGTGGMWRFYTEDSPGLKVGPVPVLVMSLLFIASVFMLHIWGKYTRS
Sequence of Sec61 translocon (P61619 whole entry): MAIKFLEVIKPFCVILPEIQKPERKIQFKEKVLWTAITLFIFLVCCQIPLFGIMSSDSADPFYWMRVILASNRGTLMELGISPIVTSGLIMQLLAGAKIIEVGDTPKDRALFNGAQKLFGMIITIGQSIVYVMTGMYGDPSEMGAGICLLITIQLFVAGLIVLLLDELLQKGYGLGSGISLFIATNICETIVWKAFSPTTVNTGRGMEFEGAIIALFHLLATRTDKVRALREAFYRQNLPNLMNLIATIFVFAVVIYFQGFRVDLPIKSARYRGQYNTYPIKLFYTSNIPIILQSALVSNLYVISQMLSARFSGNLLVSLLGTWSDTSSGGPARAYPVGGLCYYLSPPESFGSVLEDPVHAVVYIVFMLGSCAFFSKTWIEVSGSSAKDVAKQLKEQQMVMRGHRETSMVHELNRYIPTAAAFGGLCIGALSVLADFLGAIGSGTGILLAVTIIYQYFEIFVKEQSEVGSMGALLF
Sequence of Sec61 translocon (P60059 whole entry, further chain): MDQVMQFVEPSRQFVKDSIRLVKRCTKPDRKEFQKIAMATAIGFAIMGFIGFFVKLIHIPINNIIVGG

[2] = test system: Firefly luciferase (FLuc) reporter equipped with the SP of CD4; assay: FLuc enzymatic activity in HEK293 transfected with the IRES-vector; format: cell-based, human
Summary of the method: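 HEK293 cells were transiently transfected with a bicistronic IRES vector carrying the CD4 signal peptide-FLuc reporter. For fractionation, cells were treated 24 h post-transfection for 6 h, mechanically lysed and ultracentrifuged into P100 and S100 fractions, and FLuc was read on each. For the time course, cells were replated 8 h post-transfection, treated 16 h later, and FLuc was read up to 6 h. For the chase, 100 µg/ml cycloheximide was added for 2 h after 6 h treatment.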

[3] = test system: PD-L1; format: cell-based, human; settings: read-out: IC50 (PD-L1-HA protein levels); GB138 stably expressing SPnPD-L1-HA, 0 to 20 μM, 24 hours (Fig. S4)
Summary of the method: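 GB138 glioblastoma cells stably expressing SPnPD-L1-HA were kept at 37 °C in DMEM with 10% FBS, 2 mM L-Gln and 400 μg/ml G418. Cells were exposed to test compounds at 0 to 20 μM for 24 h. Extracts in Triton-containing B-Buffer were resolved by SDS-PAGE and PD-L1-HA levels quantified by western blot with ECL, using calnexin as loading control. IC50 was taken from the titration curve.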

[4] = test system: HA-FLuc; assay: HA-FLuc protein levels by western blotting; format: cell-based, human; settings: total cell extract, 6 h
Summary of the method: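 HEK293 cells were transfected with the IRES vector and replated after 8 h, then treated 16 h later for up to 6 h. Total extracts were made in B-Buffer (50 mM HEPES, 150 mM NaCl, 1% Triton X-100, protease inhibitors) and equalised by Bradford. Cytosolic and membrane fractions came from syringe lysis and differential centrifugation. Western blots used anti-HA, with GAPDH and calnexin as fraction markers.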

[5] = test system: GB138 cells; assay: Cell viability assay; format: cell-based, human; settings: GB138 (Fig. S5)

CC(=C\C=C\C(C)=C\[C@H](O)[C@@H](O)C[C@H](C)O)/C=C(C)/C=C/C(=O)O[C@H]1CCCC(=O)O[C@@H]([C@@H](C)C/C(C)=C/[C@@H](C)[C@H](O)C[C@@H](C)O)C/C=C(\C)C[C@@H]1C [Mycolactone]
effect on FLuc/RLuc ratio [1]: significant elevation of the FLuc/RLuc ratio

C=C1CN(S(=O)(=O)c2ccc(C)cc2)CCCN(Cc2ccccc2)CCCN(S(=O)(=O)c2ccc(C)cc2)C1 [CADA, Cyclotriazadisulfonamide]
FLuc activity after cell fractionation ([2]; Fig. 1d, S100 vs P100): increased FLuc activity only in the cytosolic S100 fraction
IC50 [3]: ~20 µM
total HA-FLuc protein levels (western blotting) [4]: significant reduction of the total HA-FLuc protein levels
CADA effect on FLuc activity under co-treatment with cycloheximide (CHX) ([1]; Fig. S1b, CADA 20 μM + CHX 100 μg/ml, 6 hours): abrogated the CADA effect

CC(C)C[C@@H](C=O)NC(=O)[C@H](CC(C)C)NC(=O)[C@H](CC(C)C)NC(=O)OCc1ccccc1 [MG132] (Cbz-Leu-Leu-Leu-aldehyde)
FLuc enzymatic activity over time ([2]; Fig. 1e, up to 6 h): time-dependent increment of the FLuc enzymatic activity

COc1ccc(C[C@H](N)C(=O)N[C@H]2[C@@H](O)[C@H](n3cnc4c(N(C)C)ncnc43)O[C@@H]2CO)cc1 [Puromycin]
response of the RELITE assay (FLuc/RLuc ratio) [1]: not responding

Tunicamycin
toxicity in cell viability assay [5]: highly toxic for the cells
effect on FLuc activity (FLuc/RLuc ratio) ([1]; Fig. S1b): significant elevation of the FLuc activity

C[C@H]1CCC/C=C/[C@@H]2C[C@H](O)C[C@H]2[C@H](O)/C=C/C(=O)O1 [Brefeldin A]
response of the RELITE assay (FLuc/RLuc ratio) [1]: not responding

C[C@@H]1C[C@@H]([C@H](O)CC2CC(=O)NC(=O)C2)C(=O)[C@@H](C)C1 [Cycloheximide]
response of the RELITE assay (FLuc/RLuc ratio) [1]: not responding

CCN(CCO)CCCC(C)Nc1ccnc2cc(Cl)ccc12 (stereo not shown) [Hydroxychloroquine]
response of the RELITE assay (FLuc/RLuc ratio) [1]: not responding

CC1(C)C(N(O)C(=O)Nc2ccc(Cl)cc2)N(c2ccc(Cl)cc2)C(=O)N1CC(=O)N/N=C/C=C/c1ccc([N+](=O)[O-])o1 (stereo not shown) [Eeyarestatin 1]
total HA-FLuc protein levels (western blotting) [4]: significant reduction of FLuc protein levels
effect on FLuc/RLuc ratio [1]: significant reduction of the FLuc/RLuc ratio

C/C=C(/C)C(=O)O[C@H]1C(C)=C2[C@H]([C@@H]1OC(=O)CCCCCCC)[C@@](C)(OC(C)=O)C[C@H](OC(=O)CCC)[C@@]1(O)[C@H]2OC(=O)[C@@]1(C)O [Thapsigargin]
effect on FLuc activity (FLuc/RLuc ratio) ([1]; Fig. S1b): failed to increase activity
response of the RELITE assay (FLuc/RLuc ratio) [1]: not responding
